High-throughput results from PubChem.
Hsp70 activator: transcriptional activators of Hsp70 | activation, % at 10 µM | 200,000 compounds, 0.04% hits | AID 1203 | HeLa Hsp70 promoter luciferase reporter, luminescence; scaled: vehicle 0, proteasome-inhibitor control 100%;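 active means activation above the mean across all tested compounds plus 3 SD, cutoff set per campaign, cut at about 5.5% in these data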;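 further: 100% = MG132 at 30 µM as the positive control and 0% = DMSO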
MT stabilize HCS: microtubule stabilization, imaging screen. HeLa tubulin immunostaining HCS, 24 h; share of cells brighter than vehicle mean+2SD. % tubulin-high responders, % at 10 µM. AID 2205. 200,000 compounds, 0.83% hits;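 active means plate Z-score above 3 for both tubulin-high and condensed-nucleus cell shares, with cell loss under 80%, at 10 µM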;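 further: anti alpha tubulin signal scored within the nucleus-defined area of each cell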
Autophagy HCS: modulators of autophagy; MEF GFP-LC3 puncta imaging; test concentration mostly 10 µM; 190,000 compounds, 0.98% hits; calls only at 10 µM (by protocol);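 active means percentage of spot-positive cells more than 3 SD above its plate mean, without a fluorescence outlier flag or 80% toxicity; inconclusive means no clear call, values can overlap the other calls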;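 further: spot-positive cell cutoff set from DMSO-treated cells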
Dynein cargo inh: blocks dynein driven cargo transport along microtubules; z-score, hits read low; 220,000 compounds, 0.47% hits; 3617.4 mouse cells, GR-EGFP nuclear translocation imaging; test concentration mostly 20 µM; stimulated with dexamethasone, 1 µM; hits give low values;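 active means plate z-score of nuclear minus cytoplasmic receptor signal below a set negative limit, without overly bright fluorescence or cell loss, cut at about -3.5 in these data, passing the limit was not always enough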;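 further: z-score of nuclear minus cytoplasmic ring GR-EGFP intensity difference per well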
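medium = tetracycline-free induction medium containing charcoal-stripped FBS | probe or stimulus = dexamethasone, 1.0 µM final | timing = 48 h induction, then 1 h compound, then 30 min agonist, 37 °C | detection = automated 10x imaging of fixed Hoechst-stained cells | read-out basis = nuclear versus cytoplasmic GR-EGFP signal, averaged per well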
bCat nuc transl: modulators of beta-catenin nuclear translocation; HeLa beta-catenin nuclear translocation, immunofluorescence imaging; nuclear translocation activity, % at 5 µM; 190,000 compounds, 0.3% hits; AID 1665;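 active means nuclear translocation activity above 50% at 5 µM, with a well cell count of 50 or more; inconclusive means wells under 50 cells across six images, flagged as toxic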;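 further: per-cell ratio of nuclear to cytoplasmic median beta-catenin stain intensity; plate controls were DMSO negative control for no effect and GSK-3 inhibitor IX positive control for full effect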
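Test system: human HeLa cells, endogenous beta-catenin. Times: 24 h compound exposure, 37°C. Measured by: beta-catenin immunofluorescence imaging with DAPI.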
* hit, by the source's call. An excerpt weighted towards active compounds, which were near 2.1% of everything screened.

Results for CCC(C)[C@H](NC(=O)N1CCCCCC1)C(=O)OC (stereo partly drawn) ?
Dynein cargo inh: 1.53; bCat nuc transl: -3.9

How did COc1ccc(NC2=CC(=O)CC(c3ccccc3)C2)c(OC)c1 (stereo not drawn) do in these assays?
Hsp70 activator: 0.2; MT stabilize HCS: 31.8*; Autophagy HCS: inactive; Dynein cargo inh: -1.18; bCat nuc transl: 82.1*

Results for COC(=O)c1c(-c2cccc3ccccc23)csc1NC(=O)Cc1ccc(OC)c(OC)c1 ?
Hsp70 activator: -0.4; MT stabilize HCS: 52.1*; Autophagy HCS: inactive; Dynein cargo inh: 0.469

Results for CC(C)c1ccccc1NC(=O)COC(=O)c1c2c(nc3ccccc13)CCN(Cc1ccccc1)C2 ?
Hsp70 activator: -0.3; MT stabilize HCS: 2.1; Autophagy HCS: active; Dynein cargo inh: -0.3

How did COC(=O)Nc1ccc(S(=O)(=O)N2CCCc3cccc(O)c32)cc1 do in these assays?
Hsp70 activator: -0.2; MT stabilize HCS: 2.4; Autophagy HCS: inactive; Dynein cargo inh: -0.888; bCat nuc transl: -0.4

How did CCOC(=O)c1ccc(-n2c(O)c(/C=N/NC(=O)C3COc4ccccc4O3)c3ccccc3c2=O)cc1 (stereo not drawn) do in these assays?
Hsp70 activator: -0.5; MT stabilize HCS: 1.5; Autophagy HCS: inactive; Dynein cargo inh: -0.0104; bCat nuc transl: 2.1

Results for COc1ccc(NC(=O)c2ccccc2)c([N+](=O)[O-])c1 ?
Hsp70 activator: 1.8; MT stabilize HCS: 4.1; Autophagy HCS: inactive; Dynein cargo inh: 0.169; bCat nuc transl: -2.2

How did O=C(O)c1ccc(N2C(=O)/C(=C/C=C/c3ccccc3)SC2=S)cc1 do in these assays?
Hsp70 activator: -0.2; MT stabilize HCS: 1.1; Autophagy HCS: inactive; Dynein cargo inh: -1.14; bCat nuc transl: -2.5

What do the screens show for `COc1ccc(OC)c(-c2c(C#N)c(N)nc3c2c(=O)nc2sccn23)c1`?
Hsp70 activator: -0.3; MT stabilize HCS: 3.2; Autophagy HCS: active; Dynein cargo inh: -0.482; bCat nuc transl: 0.4

What do the screens show for `CC(/C=N/NC(=O)c1cc(-c2ccccc2)nc2ccccc12)=C\c1ccco1`?
Hsp70 activator: -0.2; MT stabilize HCS: 7.2; Autophagy HCS: inactive; Dynein cargo inh: -0.198; bCat nuc transl: 155.2*

How did COc1cccc(Sc2ccccc2/C=N/NC(N)=O)c1 do in these assays?
Hsp70 activator: -0.1; MT stabilize HCS: 15.2*; Autophagy HCS: inactive; Dynein cargo inh: 0.572; bCat nuc transl: 44.8

Results for COCCOC(=O)c1[nH]c2c(c1C)C(=O)CC(c1ccccc1)C2 (stereo not drawn) ?
Hsp70 activator: 0.0; MT stabilize HCS: 25.1*; Autophagy HCS: active; Dynein cargo inh: 0.288; bCat nuc transl: 95.2*

Results for CCCCSc1nc2c(cnn2-c2ccc(C)c(C)c2)c(=O)[nH]1 ?
Hsp70 activator: 0.1; MT stabilize HCS: 5.4; Autophagy HCS: active; Dynein cargo inh: 3.3

What do the screens show for `CSc1nnc(C)c(/C=C/NOCc2ccc(Cl)cc2)n1`?
Hsp70 activator: 0.1; MT stabilize HCS: 5.7; Autophagy HCS: inactive; Dynein cargo inh: 0.426; bCat nuc transl: 5.3

What do the screens show for `CCOc1ccccc1N1CCN(C(=O)C2c3ccccc3Oc3ccccc32)CC1`?
Hsp70 activator: -0.2; MT stabilize HCS: 39.6*; Autophagy HCS: inactive; Dynein cargo inh: 1.98; bCat nuc transl: 59.5*

How did CCOc1ccc(N(CC(=O)Nc2ccccc2C)S(=O)(=O)c2c(C)noc2C)cc1 do in these assays?
Hsp70 activator: 0.1; MT stabilize HCS: 14.9*; Autophagy HCS: inactive; Dynein cargo inh: 3.05; bCat nuc transl: 68.5*

How did Cc1nn(C)c(C)c1CNC(=O)Nc1cccc(Cl)c1C do in these assays?
Hsp70 activator: -0.2; Autophagy HCS: inactive; Dynein cargo inh: 0.268; bCat nuc transl: -0.3

How did O=[N+]([O-])c1ccc(Oc2ccc(S(=O)(=O)Nc3ccccc3)cc2)cc1 do in these assays?
Hsp70 activator: -0.4; MT stabilize HCS: 2.5; Autophagy HCS: inactive; Dynein cargo inh: 0.013

How did Cc1ccnc(NC(=S)NC(=O)/C=C/c2ccco2)c1 do in these assays?
Hsp70 activator: 0.9; MT stabilize HCS: 21.0*; Autophagy HCS: inactive; Dynein cargo inh: -0.343; bCat nuc transl: -1.5
